In article PMC9283305 (Nitric oxide : biology and chemistry, 2022):
Substitutions are numbered along the chain they refer to. In names and notes the source's numbering stands. Like-named read-outs stand apart in the source and are kept apart here.

B1: H81A: human cytoglobin distal histidine His81(E7) to Ala mutant (protein, UniProt Q8WWM9 1-190, looked up, variant H81A)
Cytoglobin: MEKVPGEMEIERRERSEELSEAERKAVQAMWARLYANCEDVGVAILVRFFVNFPSAKQYFSQFKHMEDPLEMERSPQLRKAACRVMGALNTVVENLHDPDKVSSVLALVGKAHALKHKVEPVYFKILSGVILEVVAEEFASDFPPETQRAWAKLRGLIYSHVTAAYKEVGWVQQVPNATTPPATLPSSGP
B2: Cytoglobin Wild-type: wild-type (WT) human Cygb protein, His-tagged, recombinantly expressed (protein, UniProt Q8WWM9 1-190, looked up)
Cytoglobin: B1 Cytoglobin with A81H
modifications: His-tag
B3: H81W: human cytoglobin distal histidine His81(E7) to Trp mutant (protein, UniProt Q8WWM9 1-190, looked up, variant H81W)
Cytoglobin: B1 Cytoglobin with A81W
B4: H81L: human cytoglobin distal histidine His81(E7) to Leu mutant (protein, UniProt Q8WWM9 1-190, looked up, variant H81L)
Cytoglobin: B1 Cytoglobin with A81L
B5: T91D: human cytoglobin mutant Thr91 to Asp (protein, UniProt Q8WWM9 1-190, looked up, variant T91D)
Cytoglobin: B1 Cytoglobin with A81H, T91D
B6: H81Q: human cytoglobin distal histidine His81(E7) to Gln mutant (protein, UniProt Q8WWM9 1-190, looked up, variant H81Q)
Cytoglobin: B1 Cytoglobin with A81Q
B7: K116E: human cytoglobin surface mutant Lys116 to Glu (protein, UniProt Q8WWM9 1-190, looked up, variant K116E)
Cytoglobin: B1 Cytoglobin with A81H, K116E
B8: V105Y: human cytoglobin hydrophobic surface patch mutant Val105 to Tyr (protein, UniProt Q8WWM9 1-190, looked up, variant V105Y)
Cytoglobin: B1 Cytoglobin with A81H, V105Y
B9: R84E: human cytoglobin surface mutant Arg84 to Glu (protein, UniProt Q8WWM9 1-190, looked up, variant R84E)
Cytoglobin: B1 Cytoglobin with A81H, R84E
B10: L108Q: human cytoglobin hydrophobic surface patch mutant Leu108 to Gln (protein, UniProt Q8WWM9 1-190, looked up, variant L108Q)
Cytoglobin: B1 Cytoglobin with A81H, L108Q
B11: Neuroglobin Wild-type: wild-type human neuroglobin (protein, UniProt Q9NPG2 1-151, looked up)
Neuroglobin: MERPEPELIRQSWRAVSRSPLEHGTVLFARLFALEPDLLPLFQYNCRQFSSPEDCLSSPEFLDHIRKVMLVIDAAVTNVEDLSSLEEYLASLGRKHRAVGVKLSSFSTVGESLLYMLEKCLGPAFTPATRAAWSQLYGAVVQAMSRGWDGE
B12: Neuroglobin H64Q: human neuroglobin distal histidine His64(E7) to Gln mutant (protein, UniProt Q9NPG2 1-151, looked up, variant H64Q)
Neuroglobin: B11 Neuroglobin with H64Q
B13: Neuroglobin H64W: human neuroglobin distal histidine His64(E7) to Trp mutant (protein, UniProt Q9NPG2 1-151, looked up, variant H64W)
Neuroglobin: B11 Neuroglobin with H64W
B14: Neuroglobin H64L: His-tagged neuroglobin distal histidine His64(E7) to Leu mutant (protein, UniProt Q9NPG2 1-151, looked up, variant H64L)
Neuroglobin: B11 Neuroglobin with H64L
B15: Neuroglobin H64A: human neuroglobin distal histidine His64(E7) to Ala mutant (protein, UniProt Q9NPG2 1-151, looked up, variant H64A)
Neuroglobin: B11 Neuroglobin with H64A
B16: zebrafish Cygb1: zebrafish cytoglobin 1, a five-coordinate native globin (protein, UniProt Q8UUR3 1-174, looked up)
Cytoglobin-1: MEGDGGVQLTQSPDSLTEEDVCVIQDTWKPVYAERDNAGVAVLVRFFTNFPSAKQYFEHFRELQDPAEMQQNAQLKEHGQRVLNALNTLVENLRDADKLNTIFNQMGKSHALRHKVDPVYFKILAGVILEVLVEAFPQCFSPAEVQSSWSKLMGILYWQMNRVYAEVGWENSKK

Legend:
[1] = Autoxidation of the ferrous-dioxygen; format: biochemical, human
Outline: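 Human Cygb WT and mutants were His-tagged, expressed in SoluBL21 cells and purified on Ni-NTA. Fe(II)-O2 was formed by excess dithionite reduction, then G25 gel filtration in aerobic buffer, mixed with prewarmed buffer at 37 °C and followed spectrally for 30–60 min. For two surface mutants, deoxy protein was made in a glovebox, desalted anaerobically and mixed 4:1 with O2-saturated buffer; read at 1 spectrum/s for 1000 s. At least triplicate; mean ± SD.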

[2] = Nitrite reduction to NO by ferrous globins in the presence of excess dithionite; format: biochemical, human; details: for Nitrite reductase reaction rate constant: 37°C, 100 mM sodium phosphate, pH 7.4, excess dithionite
Outline: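 Ran in 100 mM sodium phosphate, pH 7.4, 37 °C, with 2.5 mM dithionite to keep heme ferrous and remove O2. Globin (2–10 μM) was mixed with nitrite, typically 1–10 mM, or 250 μM–2 mM for distal-His mutants. Spectra were read over 350–700 nm and fit single-exponential; rate constants came from the nitrite series. At least triplicate, with ≥2 protein batches; mean ± SD.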

[3] = Imidazole binding to ferric cytoglobin by UV-Vis difference spectroscopy; parameters: species or system human; details: read-out: Imidazole KD; ferric protein
Outline: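 Ferric globin (5–15 μM) was titrated with imidazole stocks (1–100 mM) to about 100–15000 μM final. Buffer was 100 mM sodium phosphate, pH 7.4, at 25 °C. UV-Vis difference spectra were taken, and the max–min absorbance difference was plotted against ligand. KD came from a 1:1 quadratic binding fit. At least triplicate, with ≥2 protein batches; mean ± SD.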

[4] = 37°C, 100 mM sodium phosphate, pH 7.4; cited from earlier work
[5] = cited from earlier work; for Nitrite reductase reaction rate constant: 37°C, 100 mM sodium phosphate, pH 7.4
[6] = cited from earlier work
Oleic acid = format: binding, human
Outline: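 Oleate was titrated into ferric distal-His mutant globins with imidazole present: 250 μM, or a series of imidazole levels. Difference spectra were taken by subtracting the initial spectrum. The absorbance difference at the wavelength of largest change was fit against oleate concentration to give an apparent KD. Buffer was 100 mM sodium phosphate, pH 7.4, 25 °C.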

[7] = 37°C, 100 mM sodium phosphate, pH 7.4
[8] = 37°C, 100 mM sodium phosphate, pH 7.4, decay fit to a two-exponential equation

Molecule	Autoxidation rate [1, 7]	Nitrite reductase reaction rate constant [2]	Autoxidation rate [4]	Nitrite reductase reaction rate constant [5]	further results
B1	0.094 ± 0.038 min⁻¹	1100 ± 100 M⁻¹ s⁻¹			Nitrite reductase reaction rate constant ([2]; listed as His81Ala): up to 1100 M^−1s^−1; Fold increase in nitrite reduction rate constant versus Cygb WT [2]: up to 1000 fold
B2			0.270 ± 0.020^a min^−1	1.14 ± 0.07^e M^−1s^−1	Kd [3]: ~1000 µM; Nitrite reduction rate ([5]; in the presence of the intramolecular disulfide bond): 32.3 M⁻¹ s⁻¹; Binding to lipids ([6]; Cygb with the reduced thiols): little or no binding; Kd ([6]; read-out: KD for lipids such as oleic acid and cardiolipin): ~1 µM
B3	0.135 ± 0.034 min⁻¹	10.7 ± 2.1 M⁻¹ s⁻¹			
B4	0.314 ± 0.043 min⁻¹	76 ± 16 M⁻¹ s⁻¹			Nitrite reduction rate relative to Ngb H64L ([2]; relative to the Ngb H64L rate): about 25%; Fold increase in oleic acid KD versus WT (Oleic acid; versus Cygb WT): 4 fold
B5	0.062 ± 0.005 min⁻¹	1.24 ± 0.18 M⁻¹ s⁻¹			
B6	0.019 ± 0.005 min⁻¹	210 ± 44 M⁻¹ s⁻¹			Change of oleic acid binding (apparent KD) in the presence of imidazole (Oleic acid; several saturating concentrations of imidazole (Figure 5)): slight upwards trend
B7	0.366 ± 0.057 min⁻¹	0.65 ± 0.14 M⁻¹ s⁻¹			
B8	0.107 ± 0.018 min⁻¹	3.76 ± 0.85 M⁻¹ s⁻¹			Fold increase in nitrite reduction rate constant versus Cygb WT [2]: 3 fold
B9		0.90 ± 0.30 M⁻¹ s⁻¹			Autoxidation rate constant for the fast phase [1, 8]: 2.362 ± 0.359^c min^−1; Autoxidation rate constant for the slower phase [1, 8]: 0.303 ± 0.037 min⁻¹; Share of the autoxidation decay accounted for by the fast phase ([1]; 37°C, 100 mM sodium phosphate, pH 7.4, two-exponential fit): 73 ± 12%; Fold increase in autoxidation rate constant as compared to WT ([1]; versus WT cytoglobin): roughly 10 fold
B10	0.116 ± 0.051 min⁻¹	0.66 ± 0.18 M⁻¹ s⁻¹			
B11			0.23 ± 0.03^b min^−1	0.52 ± 0.19^d M^−1s^−1	
B12			0.010 ± 0.002^b min^−1	387 ± 21^d M^−1s^−1	
B13			0.076 ± 0.006^b min^−1	7.6 ± 1.3^d M^−1s^−1	
B14	0.010 ± 0.004 min⁻¹	302 ± 55 M⁻¹ s⁻¹			
B15			0.066 ± 0.005^b min^−1	1120 ± 140^d M^−1s^−1	
B16					Lipid binding [6]: do not show appreciable lipid binding
